For test [1], the system named is LOX IMVI. In words: Antitumor activity against human LOX IMVI cells after 48 hrs. Format: functional. In outline:
(§1)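 Tested in the NCI 60 human tumour cell line screen, with continuous drug exposure for 48 h. Values include LC50 derived from the screen.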

The test system of test [2] is PC-3. In words: Antitumor activity against PC3 cells expressing mutated p53. Format: functional, cell-based. Conditions: Homo sapiens. The method, boiled down:
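Compounds tested as tri(methanesulfonate) salts, soluble in water and dilute buffers. Human tumour cells carrying wild-type or mutated p53 were exposed for 5 days, and viability was read by MTT assay. GI50, TGI and LC50 were calculated from the MTT data. Values are means ± SD of at least three independent experiments, with coefficients of variation of 10–20%.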

Test [3] concerns HOP-92. In words: Antitumor activity against human HOP92 cells after 48 hrs. Format: functional. To be noted: HOP-92, 48 h. The method, boiled down: as §1
Test [4] has as its system HT-29. In words: Antitumor activity against human HT29 cells after 48 hrs. It counts as functional. To be noted: HT-29, 48 h. In outline:
as §1

For test [5], the system named is SK-OV-3. In words: Antitumor activity against human SK-OV-3 cells after 48 hrs. Format: functional. To be noted: SK-OV-3, 48 h. In outline: as §1
The nature of test [6]: Antitumor activity against human […] cells after 48 hrs. It counts as functional. In outline: as §1
The subject of test [7] is Hs-578T. In words: Antitumor activity against human HS578T cells after 48 hrs. It counts as functional. The method, boiled down: as §1
Test [8] deals with BT-549. In words: Antitumor activity against human BT549 cells after 48 hrs. Format: functional. To be noted: BT-549, 48 h. The method, boiled down: as §1
The mark [9] stands for this setting: read-out: Log LC50 (the source's name) (converted).

Here are results for one compound from ChEMBL document CHEMBL1138232, “Optimization of naphthalimide-imidazoacridone with potent antitumor activity leading to clinical candidate (HKH40A, RTA 502)” (J Med Chem, 2007).

Bounds are passed on as bounds.

One may read the GI50 as the concentration giving 50% growth inhibition. High values mean less potent growth inhibition, low ones more potent growth inhibition. As usually defined, the TGI is the concentration at which net growth stops. For orientation: IC50 means the concentration needed to halve the response being measured. A low value points to greater potency.

With `COc1ccc2c(c1)c(=O)c1c(NCCCN3CCN(CCCN4C(=O)c5cccc6cc([N+](=O)[O-])cc(c56)C4=O)CC3)ccc3ncn2c31.CS(=O)(=O)O`, the concentration for 50% growth inhibition (GI50) was 1.86 nM in test [1]; 5.13 nM in test [3]; 2.75 nM in test [4]; 151 nM in test [5]; 4.79 nM in test [6]; 14.8 nM in test [7]. The compound further gave a GI50 in test [8] of 3.09 nM. Further, the CC50 in test [1] (setting [9]), in test [3] (setting [9]), in test [4] (setting [9]), in test [5] (setting [9]), in test [6] (setting [9]) and in test [7] (setting [9]) was > 1000 nM each time. For the same compound, in test [8] (setting [9]), the CC50 is > 1000 nM. For the same compound, the TGI was 77.6 nM in test [1] (read-out: Log TGI (converted)); 63.1 nM in test [3] (read-out: Log TGI (converted)); 295 nM in test [4] (read-out: Log TGI (converted)); > 1000 nM in test [5] (read-out: Log TGI (converted)); > 1000 nM in test [6] (read-out: Log TGI (converted)); > 1000 nM in test [7] (read-out: Log TGI (converted)). Also, in test [8] (read-out: Log TGI (converted)), the concentration for total growth inhibition (TGI) was 53.7 nM. The same compound registered an IC50 in test [2] of 45 nM.
